Results taken from ChEMBL document CHEMBL4118097, “Selective Inhibitors of Dual Leucine Zipper Kinase (DLK, MAP3K12) with Activity in a Model of Alzheimer's Disease” (J Med Chem, 2017).

Tests used:
[1] = biological target: Tyrosine-protein kinase SYK (Homo sapiens) (UniProt P43405); test: Inhibition of recombinant full length N-terminal GST-tagged human Syk cytoplasmic domain expressed in baculovirus expression system at 1 uM by FRET assay relative to control
[2] = biological target: Myotonin-protein kinase (Homo sapiens) (UniProt Q09013); test: Inhibition of full length recombinant human DMPK expressed in baculovirus expression system at 1 uM by FRET assay relative to control
[3] = biological target: Serine/threonine-protein kinase PAK 6 (Homo sapiens) (UniProt Q9NQU5); test: Inhibition of recombinant full length His-tagged human PAK6 expressed in baculovirus expression system at 1 uM by FRET assay relative to control
[4] = biological target: Activin receptor type-1 (Homo sapiens) (UniProt Q04771); test: Inhibition of recombinant GST-tagged human ALK2 catalytic domain (147 to end residues) at 1 uM by FRET assay relative to control
[5] = biological target: Cyclin-dependent kinase 1/cyclin B1 (Homo sapiens) (UniProt P06493+P14635); test: Inhibition of recombinant full length His-tagged human CDK1/CyclinB expressed in baculovirus expression system at 1 uM by FRET assay relative to control
[6] = biological target: 5-hydroxytryptamine receptor 3A (Homo sapiens) (UniProt P46098); test: Binding affinity to 5HT3 receptor (unknown origin) receptor at 10 uM relative to control
How it was run: (§1)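 Broad radioligand-binding and enzyme screening panel covering 42 targets (biogenic amine and neuropeptide receptors, ion channels, neurotransmitter transporters, acetylcholinesterase). Single test concentration of 10 μM. Results expressed as binding relative to control, with a hit defined as >50% of control.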

[7] = biological target: Serine/threonine-protein kinase Nek6 (Homo sapiens) (UniProt Q9HC98); test: Inhibition of recombinant GST-tagged human NEK6 catalytic domain expressed in baculovirus expression system at 1 uM by FRET assay relative to control
How it was run: (§2)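 Single-point screen at 1 μM compound in a 220-kinase panel run by Life Technologies (SelectScreen). Z′-LYTE format: phosphorylation of a labeled peptide substrate read by FRET. Values are reported as percent inhibition.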

[8] = biological target: TGF-beta receptor type-1 (Homo sapiens) (UniProt P36897); test: Inhibition of recombinant full length N-terminal GST-tagged human TGFBR1 (200 to 503 residues) expressed in baculovirus expression system at 1 uM by FRET assay relative to control
[9] = biological target: Epithelial discoidin domain-containing receptor 1 (Homo sapiens) (UniProt Q08345); test: Inhibition of recombinant GST-tagged human DDR1 (440 to 876 residues) expressed in baculovirus expression system at 1 uM by FRET assay relative to control; how it was run: as §2
[10] = biological target: Ephrin type-B receptor 1 (Homo sapiens) (UniProt P54762); test: Inhibition of recombinant GST-tagged human EphB1 cytoplasmic domain expressed in baculovirus expression system at 1 uM by FRET assay relative to control; how it was run: as §2
[11] = biological target: 5'-AMP-activated protein kinase catalytic subunit alpha-1 (Homo sapiens) (UniProt Q13131); test: Inhibition of PRKAA1 (unknown origin) at 1 uM by FRET assay relative to control
[12] = biological target: CDK2/Cyclin A2 (Homo sapiens) (UniProt P24941+P20248); test: Inhibition of recombinant full length His-tagged human CDK2/CyclinA expressed in baculovirus expression system at 1 uM by FRET assay relative to control
[13] = biological target: MAP/microtubule affinity-regulating kinase 3 (Homo sapiens) (UniProt P27448); test: Inhibition of recombinant full length GST-tagged human MARK3 expressed in baculovirus expression system at 1 uM by FRET assay relative to control
How it was run: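 Single-concentration screen at 1 μM in Life Technologies SelectScreen, across a 220-kinase panel. Z′-LYTE format measures phosphorylation of a labeled peptide by FRET. Results are reported as percent inhibition.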

[14] = biological target: Muscarinic acetylcholine receptor M1 (Homo sapiens) (UniProt P11229); test: Binding affinity to recombinant human M1 acetylcholine receptor at 10 uM relative to control; how it was run: as §1
[15] = biological target: Myosin light chain kinase, smooth muscle (Homo sapiens) (UniProt Q15746); test: Inhibition of recombinant human full length N-terminal GST-tagged smMLCK catalytic domain expressed in baculovirus expression system at 1 uM by FRET assay relative to control
[16] = biological target: Mitogen-activated protein kinase kinase kinase kinase 4 (Homo sapiens) (UniProt O95819); test: Inhibition of recombinant GST-tagged human MAP4K4 (1 to 328 residues) expressed in baculovirus expression system at 1 uM by FRET assay relative to control; how it was run: as §2
[17] = biological target: 5-hydroxytryptamine receptor 1A (Homo sapiens) (UniProt P08908); test: Binding affinity to 5HT1A receptor (unknown origin) receptor at 10 uM relative to control; how it was run: as §1
[18] = biological target: Calcium/calmodulin-dependent protein kinase kinase 1 (Homo sapiens) (UniProt Q8N5S9); test: Inhibition of recombinant full length His-tagged human CAMKK1 expressed in baculovirus expression system at 1 uM by FRET assay relative to control
[19] = biological target: Adrenergic receptor alpha-2 (Homo sapiens) (UniProt P08913+P18825+P18089); test: Binding affinity to alpha2 adrenergic receptor (unknown origin) at 10 uM relative to control; format: protein assay; how it was run: as §1
[20] = biological target: Macrophage colony-stimulating factor 1 receptor (Homo sapiens, UniProt P07333); test: Inhibition of recombinant His-tagged human CSF1R cytoplasmic domain (538 to 910 residues) expressed in baculovirus expression system at 1 uM by FRET assay relative to control; how it was run: as §2
[21] = biological target: Tyrosine-protein kinase Blk (Homo sapiens) (UniProt P51451); test: Inhibition of recombinant full length His-tagged human Blk cytoplasmic domain expressed in Baculovirus expression system at 1 uM by FRET assay relative to control
[22] = biological target: LIM domain kinase 1 (Homo sapiens) (UniProt P53667); test: Inhibition of recombinant His-tagged human LIMK1 catalytic domain (285 to 638 residues) expressed in baculovirus expression system at 1 uM by FRET assay relative to control; how it was run: as §2
[23] = biological target: Serine/threonine-protein kinase B-raf (Homo sapiens) (UniProt P15056); test: Inhibition of B-Raf (unknown origin) at 1 uM by FRET assay relative to control
[24] = biological target: Glycogen synthase kinase-3 alpha (Homo sapiens) (UniProt P49840); test: Inhibition of GSK3alpha (unknown origin) at 1 uM by FRET relative to control
[25] = biological target: Phosphatidylinositol 4,5-bisphosphate 3-kinase catalytic subunit alpha isoform (Homo sapiens) (UniProt P42336); test: Inhibition of PI3KA (unknown origin) at 1 uM by FRET assay relative to control
[26] = biological target: Tyrosine-protein kinase Lck (Homo sapiens) (UniProt P06239); test: Inhibition of recombinant full length His-tagged human Lck expressed in baculovirus at 1 uM by FRET assay relative to control
[27] = biological target: Epidermal growth factor receptor (Homo sapiens) (UniProt P00533); test: Inhibition of recombinant GST-tagged human EGFR cytoplasmic domain (668 to 1210 residues) expressed in baculovirus expression system at 1 uM by FRET assay relative to control
How it was run: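 Part of a 220-kinase panel run at a single concentration of 1 μM. Z′-LYTE format: phosphorylation of a labelled peptide read by FRET. Values reported as percent inhibition.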

Chain of 5'-AMP-activated protein kinase catalytic subunit alpha-1 (Homo sapiens) (Q13131 whole entry, looked up): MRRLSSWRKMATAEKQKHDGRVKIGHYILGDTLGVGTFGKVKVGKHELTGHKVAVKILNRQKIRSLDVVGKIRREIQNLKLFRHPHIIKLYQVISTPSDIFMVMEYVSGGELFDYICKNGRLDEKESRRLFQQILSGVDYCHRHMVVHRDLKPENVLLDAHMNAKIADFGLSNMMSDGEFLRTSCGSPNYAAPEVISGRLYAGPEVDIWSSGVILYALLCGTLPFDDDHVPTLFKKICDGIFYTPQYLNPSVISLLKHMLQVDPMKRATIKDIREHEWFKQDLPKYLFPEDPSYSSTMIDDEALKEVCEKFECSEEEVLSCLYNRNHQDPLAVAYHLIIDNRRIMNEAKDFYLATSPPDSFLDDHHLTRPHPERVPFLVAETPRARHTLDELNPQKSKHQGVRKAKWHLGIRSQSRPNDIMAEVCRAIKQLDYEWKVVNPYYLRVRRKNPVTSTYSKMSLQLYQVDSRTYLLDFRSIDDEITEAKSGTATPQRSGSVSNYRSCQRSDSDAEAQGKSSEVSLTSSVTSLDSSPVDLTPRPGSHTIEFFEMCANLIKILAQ
Chain of Mitogen-activated protein kinase kinase kinase kinase 4 (Homo sapiens) (O95819 2-1239 limits assumed): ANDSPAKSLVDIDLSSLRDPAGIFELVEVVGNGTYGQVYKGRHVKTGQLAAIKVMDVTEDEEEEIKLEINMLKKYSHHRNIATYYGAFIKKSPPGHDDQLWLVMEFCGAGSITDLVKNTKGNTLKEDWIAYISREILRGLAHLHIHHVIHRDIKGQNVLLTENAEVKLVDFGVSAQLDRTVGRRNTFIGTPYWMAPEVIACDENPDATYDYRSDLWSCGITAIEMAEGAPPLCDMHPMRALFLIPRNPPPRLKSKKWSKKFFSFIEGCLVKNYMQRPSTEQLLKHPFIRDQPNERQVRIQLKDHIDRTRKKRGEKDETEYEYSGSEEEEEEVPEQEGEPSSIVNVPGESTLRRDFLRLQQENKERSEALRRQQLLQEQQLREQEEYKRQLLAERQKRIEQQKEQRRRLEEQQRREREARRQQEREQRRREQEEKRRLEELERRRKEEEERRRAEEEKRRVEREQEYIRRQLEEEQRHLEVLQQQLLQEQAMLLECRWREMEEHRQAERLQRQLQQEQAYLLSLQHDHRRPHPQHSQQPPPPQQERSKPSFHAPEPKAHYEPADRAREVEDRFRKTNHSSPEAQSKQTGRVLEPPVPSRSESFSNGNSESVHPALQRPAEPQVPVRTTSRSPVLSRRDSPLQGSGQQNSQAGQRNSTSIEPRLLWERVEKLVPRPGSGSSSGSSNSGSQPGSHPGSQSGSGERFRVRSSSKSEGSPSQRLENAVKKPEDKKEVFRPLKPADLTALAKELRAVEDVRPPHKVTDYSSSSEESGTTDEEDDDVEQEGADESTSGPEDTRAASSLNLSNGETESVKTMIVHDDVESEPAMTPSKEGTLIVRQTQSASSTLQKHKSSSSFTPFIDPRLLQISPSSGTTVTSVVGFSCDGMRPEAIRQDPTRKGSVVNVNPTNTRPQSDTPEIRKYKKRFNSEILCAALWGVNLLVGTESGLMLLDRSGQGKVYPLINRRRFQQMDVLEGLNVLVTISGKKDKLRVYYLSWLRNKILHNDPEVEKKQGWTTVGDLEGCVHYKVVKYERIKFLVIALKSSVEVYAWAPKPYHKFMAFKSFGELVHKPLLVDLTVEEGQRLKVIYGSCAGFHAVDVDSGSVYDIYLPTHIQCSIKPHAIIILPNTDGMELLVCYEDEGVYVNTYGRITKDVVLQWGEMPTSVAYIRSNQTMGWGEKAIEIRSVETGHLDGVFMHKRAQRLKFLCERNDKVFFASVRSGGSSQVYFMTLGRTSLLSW
Chain of Muscarinic acetylcholine receptor M1 (Homo sapiens) (P11229 whole entry, the tested form may be a part): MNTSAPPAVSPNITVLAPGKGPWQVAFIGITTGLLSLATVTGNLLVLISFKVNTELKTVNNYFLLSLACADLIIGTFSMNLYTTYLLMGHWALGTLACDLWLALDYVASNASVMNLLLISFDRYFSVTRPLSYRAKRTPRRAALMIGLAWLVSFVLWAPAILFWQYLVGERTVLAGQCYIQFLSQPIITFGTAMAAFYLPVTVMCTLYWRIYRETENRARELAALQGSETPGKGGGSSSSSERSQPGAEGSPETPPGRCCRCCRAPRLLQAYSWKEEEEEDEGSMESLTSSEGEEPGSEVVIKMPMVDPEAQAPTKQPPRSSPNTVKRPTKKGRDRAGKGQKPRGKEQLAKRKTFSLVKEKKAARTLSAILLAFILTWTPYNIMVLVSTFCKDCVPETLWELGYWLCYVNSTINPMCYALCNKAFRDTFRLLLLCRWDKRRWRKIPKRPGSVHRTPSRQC
Chain of LIM domain kinase 1 (Homo sapiens) (P53667 whole entry, looked up, the tested form may be a part): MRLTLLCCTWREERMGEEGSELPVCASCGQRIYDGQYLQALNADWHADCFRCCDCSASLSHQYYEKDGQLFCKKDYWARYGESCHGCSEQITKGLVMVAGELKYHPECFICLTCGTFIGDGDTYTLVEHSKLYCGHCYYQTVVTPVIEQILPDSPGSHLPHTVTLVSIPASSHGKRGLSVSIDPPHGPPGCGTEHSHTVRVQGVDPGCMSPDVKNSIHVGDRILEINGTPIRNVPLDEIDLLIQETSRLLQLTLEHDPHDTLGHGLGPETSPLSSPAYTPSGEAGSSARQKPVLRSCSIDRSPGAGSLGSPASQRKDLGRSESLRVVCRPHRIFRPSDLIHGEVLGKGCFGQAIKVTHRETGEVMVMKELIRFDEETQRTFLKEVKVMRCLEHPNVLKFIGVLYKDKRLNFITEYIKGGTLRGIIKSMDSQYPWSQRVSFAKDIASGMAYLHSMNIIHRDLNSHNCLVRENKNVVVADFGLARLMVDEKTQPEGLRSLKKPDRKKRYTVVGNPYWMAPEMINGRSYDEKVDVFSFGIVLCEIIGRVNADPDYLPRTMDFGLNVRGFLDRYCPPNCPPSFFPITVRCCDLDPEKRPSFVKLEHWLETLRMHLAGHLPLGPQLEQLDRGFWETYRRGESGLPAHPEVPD
Chain of MAP/microtubule affinity-regulating kinase 3 (Homo sapiens) (P27448 whole entry, looked up): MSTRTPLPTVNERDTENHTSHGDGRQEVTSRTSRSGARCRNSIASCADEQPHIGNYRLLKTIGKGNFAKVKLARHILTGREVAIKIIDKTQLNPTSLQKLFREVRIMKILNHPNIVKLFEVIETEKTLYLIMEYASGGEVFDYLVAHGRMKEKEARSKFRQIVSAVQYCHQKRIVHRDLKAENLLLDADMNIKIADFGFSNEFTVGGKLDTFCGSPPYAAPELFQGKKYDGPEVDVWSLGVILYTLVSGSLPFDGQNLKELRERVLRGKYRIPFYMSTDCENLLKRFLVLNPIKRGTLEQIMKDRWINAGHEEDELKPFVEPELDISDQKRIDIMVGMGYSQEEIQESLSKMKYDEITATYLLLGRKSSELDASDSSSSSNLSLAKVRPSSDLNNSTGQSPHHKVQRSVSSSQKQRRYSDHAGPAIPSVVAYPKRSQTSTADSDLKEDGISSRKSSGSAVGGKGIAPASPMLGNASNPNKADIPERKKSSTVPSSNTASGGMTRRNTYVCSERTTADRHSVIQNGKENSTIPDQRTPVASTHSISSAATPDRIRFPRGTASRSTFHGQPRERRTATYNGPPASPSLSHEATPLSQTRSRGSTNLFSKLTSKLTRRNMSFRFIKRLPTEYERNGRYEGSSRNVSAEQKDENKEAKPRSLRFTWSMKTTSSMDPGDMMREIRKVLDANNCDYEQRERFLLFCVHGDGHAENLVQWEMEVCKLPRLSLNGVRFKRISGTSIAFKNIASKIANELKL
Chain of Tyrosine-protein kinase Lck (Homo sapiens) (P06239 2-509 limits assumed): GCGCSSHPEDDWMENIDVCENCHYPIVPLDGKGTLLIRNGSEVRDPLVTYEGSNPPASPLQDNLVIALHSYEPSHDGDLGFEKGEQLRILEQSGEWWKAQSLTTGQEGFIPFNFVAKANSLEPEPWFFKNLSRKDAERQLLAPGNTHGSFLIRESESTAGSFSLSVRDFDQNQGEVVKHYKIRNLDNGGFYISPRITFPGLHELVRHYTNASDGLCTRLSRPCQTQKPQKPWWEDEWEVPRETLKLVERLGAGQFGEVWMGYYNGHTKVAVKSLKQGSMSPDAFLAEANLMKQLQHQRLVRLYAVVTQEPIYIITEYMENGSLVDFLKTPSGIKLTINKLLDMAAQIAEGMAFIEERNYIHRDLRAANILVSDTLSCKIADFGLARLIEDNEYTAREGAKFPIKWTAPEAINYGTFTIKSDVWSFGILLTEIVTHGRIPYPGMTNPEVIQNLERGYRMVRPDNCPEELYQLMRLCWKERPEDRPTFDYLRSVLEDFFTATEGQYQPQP
Chain of Serine/threonine-protein kinase B-raf (Homo sapiens) (P15056 whole entry): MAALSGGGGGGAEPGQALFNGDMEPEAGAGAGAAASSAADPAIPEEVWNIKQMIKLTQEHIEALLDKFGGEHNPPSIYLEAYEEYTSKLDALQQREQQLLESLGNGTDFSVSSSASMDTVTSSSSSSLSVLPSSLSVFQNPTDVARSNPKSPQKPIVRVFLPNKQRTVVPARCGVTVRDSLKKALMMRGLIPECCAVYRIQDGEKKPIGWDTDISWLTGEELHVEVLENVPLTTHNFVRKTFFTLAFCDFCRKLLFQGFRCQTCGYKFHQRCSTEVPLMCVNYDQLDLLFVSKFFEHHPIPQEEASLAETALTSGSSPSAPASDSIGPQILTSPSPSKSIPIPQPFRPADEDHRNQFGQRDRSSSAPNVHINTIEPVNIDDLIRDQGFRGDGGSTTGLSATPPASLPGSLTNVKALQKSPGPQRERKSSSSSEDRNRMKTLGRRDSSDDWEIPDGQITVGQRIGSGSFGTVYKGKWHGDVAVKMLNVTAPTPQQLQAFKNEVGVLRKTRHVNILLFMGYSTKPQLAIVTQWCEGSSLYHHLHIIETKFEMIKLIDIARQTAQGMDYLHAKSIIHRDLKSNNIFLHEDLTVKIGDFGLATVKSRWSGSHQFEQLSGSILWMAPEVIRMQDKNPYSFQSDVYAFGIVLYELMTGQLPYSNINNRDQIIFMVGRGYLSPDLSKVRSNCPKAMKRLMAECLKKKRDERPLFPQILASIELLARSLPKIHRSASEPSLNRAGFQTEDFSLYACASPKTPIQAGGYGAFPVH

SMILES	inhibition [1]	inhibition [2]	inhibition [3]	inhibition [4]	inhibition [5]	Activity [6]	inhibition [7]	inhibition [8]	inhibition [9]	inhibition [10]	inhibition [11]	inhibition [12]	inhibition [13]	Activity [14]	inhibition [15]	inhibition [16]	Activity [17]	inhibition [18]	Activity [19]	inhibition [20]	further results
CC(C)n1nc(-c2cnc(N)c(OC(F)(F)F)c2)cc1[C@H]1[C@@H]2CN(C3COC3)C[C@@H]21	26.8%	39.1%	4.8%	10.9%	16%	> 50%	5.1%	1.6%	5.2%	10.1%	5%	5.7%	16.8%	> 50%	19.6%	22.1%	> 50%	-7.5%	> 50%	46.3%	inhibition [21]: 5.3%; inhibition [22]: 7.7%; inhibition [23]: 3.7%; inhibition [24]: 7.8%; inhibition [25]: -2.7%; inhibition [26]: 7.5%; inhibition [27]: -2%
Nc1ncc(-c2cc([C@H]3[C@@H]4CN(C5COC5)C[C@@H]43)n(CC3CC3)n2)cc1C(F)(F)F	30.6%	58.5%	5.1%	25.8%	2.4%	> 50%	0.3%	11.7%	-1.5%	5.9%	3.3%	4.3%	14.1%	> 50%	11.7%	21.4%	> 50%	-0.3%	> 50%	54.1%	inhibition [21]: 27.4%; inhibition [22]: 0.3%; inhibition [23]: 1.8%; inhibition [24]: 0.8%; inhibition [25]: -9.8%; inhibition [26]: 36.1%; inhibition [27]: -1.1%
